According to PMC12435242 (Proceedings of the National Academy of Sciences of the …, 2025):

Key:
[1] = target: SV2A (Homo sapiens, UniProt Q7L0J3); test: 3H-UCB-J binding with or without UCB1244283; conditions: Kd of 3H-UCB-J binding to SV2A
[2] = target: SV2A-W300A (Homo sapiens, UniProt Q7L0J3, W300A); test: 3H-LEV binding with or without UCB1244283, primary site mutant
[3] = target: SV2A-D670A (Homo sapiens, UniProt Q7L0J3, D670A); test: as above
[4] = system: SV2A compared to SV2B and SV2C; conditions: cited from earlier work
[5] = system: all SV2 members (SV2s); conditions: cited from earlier work
[6] = target: SV2A L655Q mutant (Homo sapiens, UniProt Q7L0J3, L655Q); test: 3H-LEV filter binding, concentration-response of UCB1244283; conditions: 3H-LEV 3.3 µM
Summary of the method: (§1)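 Membranes came from tsA201 cells transfected with PEI and harvested at 48–60 h. Cells expressed human SV2A mutants lacking residues 1–64, tagged C-terminally with mVenus/TwinStrep/His10. Equal protein per FSEC was used. Incubation was 45 min on ice with 3H-LEV 3.3 µM plus test compound, 1 nM–30 µM final. Nonspecific binding was set with 1 mM unlabeled PSL. Filtration used 1% PEI-soaked glass-fibre filters, with an ice-cold TBS150 wash, then scintillation counting. Assays were run in triplicate and fitted to a three-parameter log(agonist)–response curve.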

[7] = target: SV2A A308S mutant (Homo sapiens, UniProt Q7L0J3, A308S); test: as above; conditions: 3H-LEV 3.3 µM
Summary of the method: as §1

[8] = system: SV2A in human brain membranes; conditions: cited from earlier work
[9] = target: SV2A-G659C (Homo sapiens, UniProt Q7L0J3, G659C); test: 3H-LEV filter binding, concentration-response of UCB1244283
[10] = target: SV2A T465A mutant (Homo sapiens, UniProt Q7L0J3, T465A); test: 3H-LEV filter binding, concentration-response of UCB1244283; conditions: 3H-LEV 3.3 µM
Summary of the method: as §1

[11] = target: SV2A G659N mutant (Homo sapiens, UniProt Q7L0J3, G659N); test: as above; conditions: 3H-LEV 3.3 µM
Summary of the method: as §1

[12] = system: sound-sensitive mice; conditions: cited from earlier work
[13] = system: PSL-bound SV2A complex; conditions: cited from earlier work
[14] = target: SV2A-F188A (Homo sapiens, UniProt Q7L0J3, F188A); test: 3H-LEV filter binding, concentration-response of UCB1244283
Summary of the method: (§2)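 Human SV2AΔ64 (C-terminal mVenus/TwinStrep/His10), wild-type or point mutant, PEI-transfected into suspension tsA201 cells. Membranes harvested 48–60 h later and loaded at equal SV2A by FSEC. Incubated 45 min on ice with 3.3 µM 3H-LEV and test compound 1 nM–30 µM; nonspecific binding defined with 1 mM PSL. PEI-soaked glass-fibre filtration, scintillation counting. EC50 by three-parameter log(agonist) fit; triplicate; mean ± SEM.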

[15] = target: wild-type SV2A (SV2AΔ64-mVenus) (Homo sapiens, UniProt Q7L0J3); test: as above
Summary of the method: as §2

[16] = system: SV2A; conditions: cited from earlier work
[17] = target: SV2A-F184A (Homo sapiens, UniProt Q7L0J3, F184A); test: 3H-LEV filter binding, concentration-response of UCB1244283
Summary of the method: as §2

[18] = by slowing the rate of dissociation

SV2A-D670A, sequence (Q7L0J3 65-742 D670A limits assumed): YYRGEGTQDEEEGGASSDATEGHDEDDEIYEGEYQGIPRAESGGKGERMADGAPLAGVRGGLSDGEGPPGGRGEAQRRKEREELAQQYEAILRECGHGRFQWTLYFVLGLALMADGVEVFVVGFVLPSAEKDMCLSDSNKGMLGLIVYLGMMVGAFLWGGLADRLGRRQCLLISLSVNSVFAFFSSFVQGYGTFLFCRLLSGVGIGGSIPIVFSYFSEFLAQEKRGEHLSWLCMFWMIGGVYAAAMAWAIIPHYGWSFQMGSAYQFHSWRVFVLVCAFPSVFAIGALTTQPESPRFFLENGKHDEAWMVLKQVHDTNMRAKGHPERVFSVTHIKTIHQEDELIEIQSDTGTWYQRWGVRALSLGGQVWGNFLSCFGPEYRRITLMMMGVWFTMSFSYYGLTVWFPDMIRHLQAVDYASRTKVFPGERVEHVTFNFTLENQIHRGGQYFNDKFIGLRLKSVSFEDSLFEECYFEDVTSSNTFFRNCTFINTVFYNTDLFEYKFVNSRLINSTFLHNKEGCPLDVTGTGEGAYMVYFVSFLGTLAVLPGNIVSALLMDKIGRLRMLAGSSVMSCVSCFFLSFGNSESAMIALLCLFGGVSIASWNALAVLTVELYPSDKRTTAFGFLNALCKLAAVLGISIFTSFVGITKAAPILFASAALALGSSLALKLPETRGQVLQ
SV2A-F184A, sequence (Q7L0J3 65-742 F184A limits assumed): as the sequence (Q7L0J3 65-742 D670A limits assumed) above, with F120A, A606D counted along it
SV2A-F188A, sequence (Q7L0J3 65-742 F188A limits assumed): as the sequence (Q7L0J3 65-742 D670A limits assumed) above, with F124A, A606D counted along it
wild-type SV2A (SV2AΔ64-mVenus), sequence (Q7L0J3 65-742 limits assumed, stated change not applied): as the sequence (Q7L0J3 65-742 D670A limits assumed) above, with A606D counted along it
SV2A (Homo sapiens, UniProt Q7L0J3), sequence (Q7L0J3 65-742 limits assumed): as the sequence (Q7L0J3 65-742 D670A limits assumed) above, with A606D counted along it
SV2A-G659C, sequence (Q7L0J3 65-742 G659C limits assumed): as the sequence (Q7L0J3 65-742 D670A limits assumed) above, with G595C, A606D counted along it
SV2A-W300A, sequence (Q7L0J3 65-742 W300A limits assumed): as the sequence (Q7L0J3 65-742 D670A limits assumed) above, with W236A, A606D counted along it
SV2A G659N mutant, sequence (Q7L0J3 65-742 G659N limits assumed): as the sequence (Q7L0J3 65-742 D670A limits assumed) above, with G595N, A606D counted along it
SV2A T465A mutant, sequence (Q7L0J3 65-742 T465A limits assumed): as the sequence (Q7L0J3 65-742 D670A limits assumed) above, with T401A, A606D counted along it
SV2A A308S mutant, sequence (Q7L0J3 65-742 A308S limits assumed): as the sequence (Q7L0J3 65-742 D670A limits assumed) above, with A244S, A606D counted along it
SV2A L655Q mutant, sequence (Q7L0J3 65-742 L655Q limits assumed): as the sequence (Q7L0J3 65-742 D670A limits assumed) above, with L591Q, A606D counted along it

`Cc1cnccc1CN1C[C@@H](c2cc(F)c(F)c(F)c2)CC1=O` [UCB-J, (4R)-1-((3-Methyl-4-pyridinyl)methyl)-4-(3,4,5-trifluorophenyl)-2-pyrrolidinone] gave a Kd ([1]; in the absence of UCB1244283) of 5.3 ± 0.8 nM and a Kd ([1]; in the presence of saturating UCB1244283) of 6 ± 1 nM.
For `CC[C@@H](C(N)=O)N1CCCC1=O` [LEV, 2S-(2-oxo-1-pyrrolidinyl)butanamide], the “LEV binding to mutant” value ([2]; W300A, with or without UCB1244283) is given as “unable to measure any significant LEV binding”, the “LEV binding to mutant” value ([3]; D670A, with or without UCB1244283) is given as “unable to measure any significant LEV binding” and the “higher affinity for SV2A compared to SV2B and SV2C” value [4] is given as “at least 100 fold”.
For `CCC[C@@H]1CC(=O)N([C@@H](CC)C(N)=O)C1` [BRV, (2S)-2-((4R)-2-oxo-4-propylpyrrolidin-1-yl)butanamide], the “higher affinity for SV2A compared to SV2B and SV2C” value [4] is given as “at least 100 fold”.
In the case of `COCc1nn2c(CN3CC(CC(F)(F)Cl)CC3=O)c(C(F)(F)F)nc2s1` (single isomer, unassigned) [PSL], the “affinity for all SV2 members” value [5] is listed as “nanomolar affinity”.
For `COc1ccccc1NC(=O)CC(C)Cc1cc(C)cc(C)c1` (centres unmarked) [UCB1244283, 4-(3,5-dimethylphenyl)-N-(2-methoxyphenyl)-3-methylbutanamide], the “effect on maximum specific binding (Bmax) of 3H-LEV” value ([2]; UCB1244283 30 µM, 3H-LEV 3.3 µM, SV2A-W300A) was “does not enhance”, the “change in LEV binding on addition of UCB1244283” value (shortened to “change in LEV binding”) [6] was “do not show a significant change in LEV binding” and the “change in LEV binding” value [7] was “do not show a significant change in LEV binding”. For the same compound, the “effect of UCB1244283 on BRV binding” value [8] was “increases both the Bmax and binding affinity”, the “effect of UCB1244283 on LEV binding” value [8] was “only increases the Bmax” and the EC50 [9] was 1000 ± 800 nM. The “reduction in Bmax of 3H-LEV binding compared to wild-type” value ([9]; G659C mutant, with UCB1244283) was ~ 4 fold, the “change in LEV binding” value [10] was “do not show a significant change in LEV binding” and the “change in LEV binding” value [11] was “do not show a significant change in LEV binding”. For the same compound, the protection against seizures [12] was “protection against both tonic and clonic seizures”, the “effect on maximum specific binding (Bmax) of 3H-LEV” value ([3]; UCB1244283 30 µM, 3H-LEV 3.3 µM, SV2A-D670A) was “does not enhance” and the “binding to the PSL-bound SV2A complex” value [13] was “does not bind”. For the same compound, the EC50 [14] was 70 ± 10 nM, the “enhancement of EC50 for UCB1244283 compared to wild-type” value ([14]; F188A mutant) was roughly 9 fold and the EC50 [15] was 700 ± 300 nM. For the same compound, the “increase in specific counts of 3H-LEV binding” value ([15]; saturating 3H-LEV (~4 µM), with vs without UCB1244283 30 µM) was ~ 2 fold, the “increase in binding affinity for BRV on incubation of UCB1244283 with SV2A” value [16, 18] was 10 fold and the “increase in binding affinity for LEV on incubation of UCB1244283 with SV2A” value [16, 18] was 2.5 fold. For the same compound, the “increase in maximum binding capacity (Bmax) for BRV” value ([16]; with UCB1244283) was 1.4 fold, the “increase in maximum binding capacity (Bmax) for LEV” value ([16]; with UCB1244283) was “twofold” and the EC50 [17] was 200 ± 40 nM. For the same compound, the “enhancement of EC50 for UCB1244283 compared to wild-type” value ([17]; F184A mutant) was ~ 3 fold.
